The results in this text go back to ChEMBL document CHEMBL4411328, “Synthesis and Structural/Functional Characterization of Selective M14 Metallocarboxypeptidase Inhibitors Based on Phosphinic Pseudopeptide Scaffold: Implications on the Design of Specific Optical Probes” (J Med Chem, 2019).

pKi: −log10 of the molar value. Active and inactive are the calls of the source. The rule behind the calls is not given here.

In data set [1] the target is T1, Carboxypeptidase A1 (Homo sapiens, UniProt P15085).
T1 sequence (P15085 whole entry): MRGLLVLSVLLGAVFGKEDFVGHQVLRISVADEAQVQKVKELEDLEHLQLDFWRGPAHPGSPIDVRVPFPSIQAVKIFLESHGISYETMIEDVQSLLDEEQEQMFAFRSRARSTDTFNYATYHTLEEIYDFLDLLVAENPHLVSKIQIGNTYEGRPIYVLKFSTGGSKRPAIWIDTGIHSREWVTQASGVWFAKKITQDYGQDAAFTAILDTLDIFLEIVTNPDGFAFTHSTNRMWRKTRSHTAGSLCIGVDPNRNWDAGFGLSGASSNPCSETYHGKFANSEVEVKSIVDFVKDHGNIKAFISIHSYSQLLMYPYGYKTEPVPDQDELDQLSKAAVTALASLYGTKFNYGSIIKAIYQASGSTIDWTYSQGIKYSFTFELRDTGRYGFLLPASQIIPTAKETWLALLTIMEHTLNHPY
Kind of data set: Inhibition of human CPA1 using AAFP as substrate preincubated for 45 mins to 2 hrs measured at 30 sec intervals for 15 mins by UV/vis-spectrophotometry. Summed up: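 hCPA1 was used at 1.0x10-8 M with AAFP substrate at 1.0x10-4 M, read at 355 nm. Enzyme and inhibitor were preincubated 45 min at 37 °C before substrate was added. Initial velocities were read every 30 sec for 15 min, in triplicate. Apparent Ki came from a fit to the tight-binding equation.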

A further data set addresses T2, Carboxypeptidase A2 (Homo sapiens, UniProt P48052).
T2 sequence (P48052 whole entry): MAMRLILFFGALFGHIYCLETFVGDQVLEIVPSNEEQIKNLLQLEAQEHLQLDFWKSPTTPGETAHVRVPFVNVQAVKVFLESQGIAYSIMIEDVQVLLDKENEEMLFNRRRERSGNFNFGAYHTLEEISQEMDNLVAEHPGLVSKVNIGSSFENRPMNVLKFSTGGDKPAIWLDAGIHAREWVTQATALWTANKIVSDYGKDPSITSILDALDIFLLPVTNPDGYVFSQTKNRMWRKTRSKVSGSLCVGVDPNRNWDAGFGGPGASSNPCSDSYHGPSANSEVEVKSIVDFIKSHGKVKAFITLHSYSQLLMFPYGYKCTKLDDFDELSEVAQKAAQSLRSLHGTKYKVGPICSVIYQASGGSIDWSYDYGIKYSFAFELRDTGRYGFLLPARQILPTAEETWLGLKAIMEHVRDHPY
Briefly: Inhibition of human CPA2 using AAFP as substrate preincubated for 45 mins to 2 hrs measured at 30 sec intervals for 15 mins by UV/vis-spectrophotometry. The method in brief:
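hCPA2 was used at 3.0x10-8 M with AAFP substrate at 1.0x10-4 M, read at 355 nm, in 20 mM Tris-HCl pH 7.5, 500 mM NaCl, 1% DMSO, 0.05% Brij-35. After a 45 min preincubation at 37 °C, initial rates were followed at 30 sec intervals for 15 min, in triplicate. Kiapp was fitted by the tight-binding equation.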

Data set [2] has as its target Prothrombin (Homo sapiens) (UniProt P00734). Kind of data set: Inhibition of human thrombin at 1 nM to 1 mM using benzoylphenyl-valyl-arginine 4-nitroanilide as substrate preincubated for 45 mins measured at 30 sec intervals for 15 mins by UV/vis-spectrophotometry. The method in brief: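 hThrombin 2.0x10-8 M with 1.0x10-3 M BzFVRPNA in 100 mM Tris-HCl pH 8.0, followed at 414 nm. Enzyme and inhibitor preincubated 45 min at 37 °C; substrate then added; initial velocities every 30 sec for 15 min, in triplicate.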

In data set [3] the target is T1, Carboxypeptidase A1. Kind of data set: Inhibition of human CPA1 using AAFP as substrate measured at pre-steady state by spectrophotometry.
Data set [4] has as its target T3, Carboxypeptidase A1 (Homo sapiens) (UniProt P15085).
T3 sequence (whole entry): T1 sequence (P15085 whole entry)
Briefly: Inhibition of human CPA1 using AAFP as substrate assessed as association rate constant measured at pre-steady state by spectrophotometry.

For data set [5], the target named is T1, Carboxypeptidase A1. Kind of data set: Inhibition of human CPA1 using AAFP as substrate assessed as apparent first-order rate constant measured at pre-steady state by measuring Koff/Kon ratio by spectrophotometry. The following applies: read-out: Ki(app).
The test system of data set [6] is HeLa. Briefly: Cytotoxicity against human HeLa cells by fluorescence confocal microscopy. It is filed as cell-based.
The target in data set [7] is T3, Carboxypeptidase A1 (Homo sapiens). Kind of data set: Inhibition of human CPA1 using AAFP as substrate assessed as dissociation rate constant measured at pre-steady state by spectrophotometry.
The next data set addresses Papain (Carica papaya) (UniProt P00784). Kind of data set: Inhibition of papaya papain at 1 nM to 1 mM using L-pyroglutamyl-Lphenylalanyl-L-leucine-p-nitroanilide peptide as substrate preincubated for 45 mins measured at 30 sec intervals for 15 mins by UV/vis-spectrophotometry. Summed up: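 Papain 4.5x10-8 M, PFLNA substrate 4.0x10-4 M, buffer 100 mM phosphate pH 6.5, 100 mM KCl, 0.1 mM EDTA, 3 mM DTT, 0.05% w/v Brij-35; read at 414 nm. 45 min preincubation at 37 °C with inhibitor; initial velocities, 30-sec reads for 15 min, triplicate.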

The target in the next data set is Collagenase 3 (Homo sapiens, UniProt P45452). Kind of data set: Inhibition of human MMP13 using fluorogenic Mca-Pro-Leu-Gly-Leu-Dpa-Ala-Arg-NH2 peptide as substrate preincubated for 45 mins measured at 30 sec intervals for 15 mins by UV/vis-spectrophotometry. The method in brief:
(§1)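 MMPs at nanomolar level with fluorogenic Mca-Pro-Leu-Gly-Leu-Dpa-Ala-Arg-NH2 substrate in 50 mM Tris-HCl pH 6.8, 10 mM CaCl2. Enzyme, inhibitor and buffer preincubated 45 min at 37 °C, then substrate added; initial velocities from 30-sec reads over 15 min, in triplicate.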

The species entered for a further data set is Homo sapiens. Kind of data set: Inhibition of pepsin (unknown origin) at 1 nM to 1 mM using H-Leu-Ser-p-nitro-Phe-Nle-Ala-Leu-OMe peptide as substrate preincubated for 45 mins measured at 30 sec intervals for 15 mins by UV/vis-spectrophotometry. The method in brief:
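Pepsin 1.0x10-8 M with 2.0x10-4 M LSPNP substrate in 100 mM acetate pH 4.4, monitored at 310 nm. Inhibitor preincubated with enzyme 45 min at 37 °C; initial velocities over 15 min at 30-sec intervals; triplicate.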

For a further data set, the target named is Stromelysin-2 (Homo sapiens, UniProt P09238). Kind of data set: Inhibition of human MMP10 using fluorogenic Mca-Pro-Leu-Gly-Leu-Dpa-Ala-Arg-NH2 peptide as substrate preincubated for 45 mins measured at 30 sec intervals for 15 mins by UV/vis-spectrophotometry. Summed up: as §1
Data set [8] addresses Carboxypeptidase B2 (Homo sapiens) (UniProt Q96IY4). Briefly: Inhibition of human TAFI at 1 nM to 1 mM using AAFA as substrate preincubated for 45 mins measured at 30 sec intervals for 15 mins by UV/vis-spectrophotometry. Summed up: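 Absorbance at 355 nm. Preincubation 45 min at 37 °C with inhibitor before substrate addition. Initial velocities from 30-sec reads over 15 min; triplicates.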

The test system of data set [9] is HeLa. Kind of data set: Cytotoxicity against human HeLa cells assessed as reduction in cell viability at 1 to 5 uM after 24 hrs by XTT assay. The class given is cell-based. Summed up:
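Cells were exposed to compound at 1 and 5 µM for 24h in culture, and viability was then read by the XTT assay.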
In general terms: Tetrazolium dyes change colour on reduction, which living cells bring about.

Sequence of Stromelysin-2 (P09238 whole entry): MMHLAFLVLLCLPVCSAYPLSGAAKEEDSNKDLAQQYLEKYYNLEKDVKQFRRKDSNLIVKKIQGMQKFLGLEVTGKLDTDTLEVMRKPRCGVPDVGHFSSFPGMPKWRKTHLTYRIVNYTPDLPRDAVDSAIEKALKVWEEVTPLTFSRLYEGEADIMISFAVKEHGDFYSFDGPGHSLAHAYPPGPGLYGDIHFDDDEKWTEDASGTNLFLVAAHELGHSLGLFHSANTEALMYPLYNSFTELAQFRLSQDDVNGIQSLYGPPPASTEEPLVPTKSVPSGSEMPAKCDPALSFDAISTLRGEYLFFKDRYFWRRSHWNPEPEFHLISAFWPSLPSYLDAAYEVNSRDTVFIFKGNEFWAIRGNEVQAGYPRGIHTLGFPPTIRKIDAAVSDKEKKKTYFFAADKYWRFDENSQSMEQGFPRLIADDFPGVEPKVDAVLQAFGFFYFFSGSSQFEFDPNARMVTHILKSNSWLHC
Sequence of Papain (Carica papaya) (P00784 whole entry): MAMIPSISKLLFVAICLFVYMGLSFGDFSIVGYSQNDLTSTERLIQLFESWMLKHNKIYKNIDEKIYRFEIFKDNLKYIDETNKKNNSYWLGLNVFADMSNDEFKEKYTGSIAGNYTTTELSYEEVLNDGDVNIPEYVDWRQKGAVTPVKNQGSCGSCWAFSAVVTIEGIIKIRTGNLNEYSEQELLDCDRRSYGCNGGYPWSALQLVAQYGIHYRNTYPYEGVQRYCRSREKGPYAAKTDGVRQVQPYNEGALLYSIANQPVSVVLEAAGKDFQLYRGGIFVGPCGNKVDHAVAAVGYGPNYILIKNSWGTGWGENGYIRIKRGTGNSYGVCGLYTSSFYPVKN
Sequence of Carboxypeptidase B2 (Homo sapiens) (Q96IY4 whole entry): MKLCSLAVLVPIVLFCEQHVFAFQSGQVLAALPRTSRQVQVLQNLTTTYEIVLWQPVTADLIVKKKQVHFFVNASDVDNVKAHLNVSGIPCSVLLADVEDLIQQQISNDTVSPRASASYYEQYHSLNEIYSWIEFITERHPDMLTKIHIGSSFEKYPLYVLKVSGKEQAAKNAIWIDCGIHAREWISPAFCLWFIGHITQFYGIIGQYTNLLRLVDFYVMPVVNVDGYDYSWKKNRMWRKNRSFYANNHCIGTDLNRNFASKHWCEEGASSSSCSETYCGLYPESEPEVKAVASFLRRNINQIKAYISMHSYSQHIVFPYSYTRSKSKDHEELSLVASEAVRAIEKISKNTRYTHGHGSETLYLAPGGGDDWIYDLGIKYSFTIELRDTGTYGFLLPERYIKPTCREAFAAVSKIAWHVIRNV

For `CC(=O)N[C@@H](CCC(=O)O)C(=O)N[C@@H](C)P(=O)(O)C[C@@H](CCc1ccccc1)C(=O)O`, the pKi at Carboxypeptidase A1 [1] was 8.51; on Carboxypeptidase A2, 8.34.
On the same counts, the results for `C[C@H](NC(=O)[C@H](Cc1ccc(O)cc1)NC(=O)COCCOCCN)P(=O)(O)C[C@@H](CCc1ccccc1)C(=O)O` are 9.52 and 8.11.
Regarding `C[C@H](NC(=O)[C@H](Cc1ccc(O)cc1)NC(=O)COCCOCCNC(=O)CCOCCOCCOCCNC(=O)CCc1ccc(C(=C\C=C2\N(CCCCS(=O)(=O)O)c3ccc4c(S(=O)(=O)[O-])cc(S(=O)(=O)O)cc4c3C2(C)C)/C=C/C2=[N+](CCCCS(=O)(=O)O)c3ccc4c(S(=O)(=O)O)cc(S(=O)(=O)O)cc4c3C2(C)C)cc1)P(=O)(O)C[C@@H](CCc1ccccc1)C(=O)O`, the pKi was 10.05 at Carboxypeptidase A1 [1]; 10.15 at Carboxypeptidase A1 [3]; 9.62 at Carboxypeptidase A1 [5]; 8.28 at Carboxypeptidase A2; 6.25 at Collagenase 3; 6.01 on Stromelysin-2. For the same compound, the inhibition result (in [2]; at Papain (Carica papaya); in the data set filed under Homo sapiens; in [8]) was “inactive” each time. Moreover, the K was 2.03 ×10⁵ /M/s in data set [4] and 4.8 ×10⁻⁵ /s in data set [7]. For the same compound, the Activity result in the data set on HeLa [6] is on record as “Non-Toxic”.
On to `CC(=O)NCCOCCOCC(=O)N[C@@H](Cc1ccc(O)cc1)C(=O)N[C@@H](C)P(=O)(O)C[C@@H](CCc1ccccc1)C(=O)O`, for which the pKi is 9.89 on Carboxypeptidase A1 [1], 9.80 on Carboxypeptidase A1 [3], 9.28 on Carboxypeptidase A1 [5] and 8.24 at Carboxypeptidase A2. Moreover, the K is 1.33 ×10⁵ /M/s in data set [4] and 7 ×10⁻⁵ /s in data set [7].
Regarding `CC(=O)N[C@@H](CC(C)C)C(=O)N[C@@H](Cc1ccccc1)P(=O)(O)C[C@@H](CCc1ccccc1)C(=O)O`, the results for the pKi at Carboxypeptidase A1 [1] and at Carboxypeptidase A2 were 10.10 and 9.70, respectively.
`CC(=O)N[C@@H](CC(C)C)C(=O)N[C@@H](C)P(=O)(O)C[C@@H](CCc1ccccc1)C(=O)O`: the pKi on Carboxypeptidase A1 [1] is 10.06; at Carboxypeptidase A1 [3] it was 9.85; at Carboxypeptidase A1 [5], 9.33; on Carboxypeptidase A2, 9.15. Besides, the K in data set [4] stood at 1.27 ×10⁵ /M/s; in data set [7], 6 ×10⁻⁵ /s.
For the compound `CC(=O)N[C@@H](CO)C(=O)N[C@@H](C)P(=O)(O)C[C@@H](CCc1ccccc1)C(=O)O`, the pKi is 8.23 on Carboxypeptidase A1 [1] and 7.86 at Carboxypeptidase A2.
For `CC(=O)N[C@@H](CCCCN)C(=O)N[C@@H](C)P(=O)(O)C[C@@H](CCc1ccccc1)C(=O)O` the same measures were 8.92 and 8.62.
Consider `CC(=O)N[C@@H](Cc1ccc(O)cc1)C(=O)N[C@@H](C)P(=O)(O)C[C@@H](CCc1ccccc1)C(=O)O`, for which the pKi was 9.97 on Carboxypeptidase A1 [1], 9.80 on Carboxypeptidase A1 [3], 9.28 at Carboxypeptidase A1 [5] and 8.77 at Carboxypeptidase A2. Moreover, in the data set on HeLa [9], the Activity entry is given as “Non-Toxic”. The K turned out to be 1.44 ×10⁵ /M/s in data set [4] and 7.6 ×10⁻⁵ /s in data set [7].
Regarding `CC(=O)N1CCC[C@H]1C(=O)N[C@@H](C)P(=O)(O)C[C@@H](CCc1ccccc1)C(=O)O`, the pKi is 8.77 at Carboxypeptidase A1 [1] and 8.49 on Carboxypeptidase A2.

Broadly, the pKi is the negative decadic logarithm of the Ki, by convention in mol/L.
